# Screening results (PubChem)
# PERK inh: block of dimerizer-induced PERK translation repression, primary screen, PERK inhibitor project, CHO PERK-DD cells, SEAP luminescence, HTS; Eukaryotic translation initiation factor 2-alpha kinase 3 (Homo sapiens), Q9NZJ5; CHO PERK-DD fusion, SEAP luminescence translation reporter; inhibition, % at 5.6 µM; hit rate 0.17% among 220,000; AID 1416, 2008;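 active means inhibition above the mean inhibition of all tested compounds plus 3 SD, set separately per screening campaign, cut at about 2.9% in these data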;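 further: PERK kinase domain activated by AP20187 dimerizer at 100 nM; 0% = DMSO with dimerizer and 100% = rapamycin at 8.4 µM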
# Target sequence (Q9NZJ5 whole entry, looked up, the tested form may be a part): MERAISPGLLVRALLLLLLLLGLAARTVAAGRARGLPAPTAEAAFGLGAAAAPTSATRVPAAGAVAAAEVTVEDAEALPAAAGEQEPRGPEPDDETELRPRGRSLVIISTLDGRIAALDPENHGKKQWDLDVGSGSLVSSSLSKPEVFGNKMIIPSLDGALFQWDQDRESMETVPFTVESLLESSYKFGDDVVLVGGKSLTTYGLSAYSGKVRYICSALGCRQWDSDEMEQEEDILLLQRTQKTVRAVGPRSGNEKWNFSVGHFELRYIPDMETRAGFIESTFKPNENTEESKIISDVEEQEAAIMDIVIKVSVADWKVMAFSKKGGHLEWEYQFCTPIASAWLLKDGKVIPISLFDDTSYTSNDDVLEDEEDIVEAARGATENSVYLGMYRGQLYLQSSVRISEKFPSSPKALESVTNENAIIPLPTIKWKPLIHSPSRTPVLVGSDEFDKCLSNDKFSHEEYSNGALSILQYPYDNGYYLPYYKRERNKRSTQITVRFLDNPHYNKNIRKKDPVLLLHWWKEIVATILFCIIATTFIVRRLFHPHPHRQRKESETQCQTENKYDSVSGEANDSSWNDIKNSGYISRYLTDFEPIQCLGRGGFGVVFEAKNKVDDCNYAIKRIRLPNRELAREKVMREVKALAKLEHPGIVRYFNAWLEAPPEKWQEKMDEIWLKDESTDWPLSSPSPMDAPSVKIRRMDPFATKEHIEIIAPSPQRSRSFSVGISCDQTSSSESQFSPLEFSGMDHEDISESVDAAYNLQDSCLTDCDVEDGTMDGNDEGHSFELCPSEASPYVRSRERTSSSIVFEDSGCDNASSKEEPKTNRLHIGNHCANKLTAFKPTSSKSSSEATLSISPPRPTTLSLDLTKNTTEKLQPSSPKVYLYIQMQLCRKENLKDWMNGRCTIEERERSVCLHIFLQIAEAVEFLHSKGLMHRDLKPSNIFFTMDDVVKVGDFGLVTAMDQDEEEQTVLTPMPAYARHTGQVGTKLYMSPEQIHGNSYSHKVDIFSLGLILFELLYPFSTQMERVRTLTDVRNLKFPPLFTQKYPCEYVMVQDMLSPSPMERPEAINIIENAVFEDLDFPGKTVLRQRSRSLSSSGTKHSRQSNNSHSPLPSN
# Efa HMGR inh: inhibitors of E. faecalis class II HMGR, primary screen, biochemical, Enterococcus faecalis | HMG-CoA reductase (Enterococcus faecalis, mvaE) | purified E. faecalis HMGR, NADPH absorbance 340 nm kinetic | inhibition, % at 10 µM | AID 1066, 2008 | hit rate 0.41% among 190,000;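 active means inhibition above a set limit, the median over all tested compounds plus 3 SD, cut at about 9.5% in these data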;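 further: enzyme runs in reverse so mevalonate oxidation gives rising NADPH absorbance; 0% = complete reaction with DMSO and 100% = background rate lacking mevalonate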
# TNF death inh: inhibitors of TNF-alpha triggered necroptosis, primary screen, cell-based, Jurkat FADD-/-, single concentration. activation (protection from cell death), % at 10 µM. hit rate 0.068% among 220,000. Jurkat FADD-/- TNF necroptosis rescue, ATP luminescence, 24 h; 0 = TNF only, 100 = no-TNF cells;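 active means activation, meaning protection from cell death, of at least 50% relative to plate controls; inactive means activation below 50%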;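 further: necroptosis triggered by 40 ng/mL TNF-alpha added together with compound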
# zVAD death inh: inhibitors of zVAD-triggered necroptosis, primary screen, L929 cells; L929 zVAD necroptosis rescue, ATP luminescence, 24 h; with zVAD 60 µM; viability rescue, % at 10 µM; hit rate 0.38% among 220,000; AID 1377, 2008;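 active means activation, scaled between plate controls, above about 75%, limit read from the data; inactive means activation under that limit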;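 further: 0% = zVAD with DMSO and 100% = DMSO alone without zVAD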
# Rad51 HR inh: human RAD51 strand exchange inhibitors, primary screen, biochemical, fluorescence. DNA repair protein RAD51 homolog 1 (Homo sapiens), Q06609. hRad51 DNA strand exchange, fluorescence dequenching. inhibition, % at 10 µM. hit rate 0.085% among 200,000;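 active means inhibition above 40% at the single screening dose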;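 further: 0% = DMSO control wells and 100% = blanks with heterologous ssDNA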
#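 Test system – preformed human Rad51 ssDNA filaments · Reagent – Donor/quencher-labelled 47-bp dsDNA substrate · Incubation – 37 °C 15-min filament assembly, 30-min compound preincubation, 15-min exchange · Signal – FRET fluorescence dequenching, excitation 485 nm, emission 520 nm · Read-out – percent inhibition from fluorescence, normalised to plate control and blank means · Benchmarks – plate control and blank wells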
# * hit, by the source's call; x = no result given. In the library only some 1% were active in any assay of this set; here they are far more common.
SMILES,PERK inh,Efa HMGR inh,TNF death inh,zVAD death inh,Rad51 HR inh
CN=C1S/C(=C/c2cn(CC(=O)OC)c3ccccc23)C(=O)N1C,-2,x,-2,67,-15
CC(CS(=O)(=O)c1ccc2ccccc2c1)N1CCN(C2CCCCC2)CC1 (centres undefined),0,x,0,0,x
CC(C)n1nnnc1-c1cccc(Cl)c1,1,1,-2,0,-4
COc1ccc(OC)c(NC(=O)c2ccccc2NS(=O)(=O)c2cccc3cccnc23)c1,0,-2,-3,0,56*
CCOc1ccc(CNCCc2ccc(S(N)(=O)=O)cc2)cc1,2,-11,1,-1,-7
Cc1ccccc1C(=O)c1cccn1CC(=O)NCc1ccco1,0,0,-1,0,4
CN(C)c1ccc(/C=N/NC(=O)c2ccn(C)n2)cc1,3.0*,x,-3,1,14
O=CNC1CCCc2c1[nH]c1ccc(Cl)cc21 (centres undefined),1,1,-3,1,-7
O=S(=O)(c1ccc(Cl)cc1)N1CCCC(C(F)(F)F)C1 (centres undefined),1,4,0,3,9
CC(C)Sc1nc(C(F)(F)F)cc(=O)n1-c1ccccc1,3.0*,3,-5,0,3
CC(=O)c1ccc(S(=O)(=O)N2CCN(CC#N)CC2)cc1,4.5*,x,0,0,x
CC1=C(C(=O)OCc2ccc3c(c2)OCO3)C(c2cccc([N+](=O)[O-])c2)NC(=O)N1 (centres undefined),0,-5,2,1,-5
COc1cc(C=O)ccc1OCC(=O)N1CCCC1,0,-1,0,14,7
CCOC(=O)C1(Cc2cccc(F)c2)CCN(C(=O)Cn2cnnn2)CC1,-1,x,1,0,-22
Cc1ccc(C)c(OCC(=O)Nc2cc(C(=O)O)cc(C(=O)O)c2)c1,3.4*,-5,1,1,x
COc1cc2c(cc1OC)CN(C(C)C(=O)N1CCc3ccccc31)CC2 (centres undefined),0,19*,-4,1,9
CCOc1ccc(OCC)c(NC(=O)C2CCN(c3ncccn3)CC2)c1,0,1,-1,0,42*
CSc1nc(O)c(C2OC(=O)c3ccccc32)c(=O)[nH]1 (centres undefined),2.9*,-4,0,0,-7
Cc1occc1-c1nnc(SCC(=O)N2CCCCC2)o1,0,13*,2,18,5
CCn1c(O)c(C=NCc2ccccc2)sc1=S,1,x,68*,-1,13
CCOc1cc(C2C3=C(CCCC3=O)Nc3ccc4ncccc4c32)ccc1O (centres undefined),0,12*,2,0,24
Cc1ccc(CN2CCSc3sccc3C2=O)cc1,0,6,83*,12,-8
Cc1cnc(NC(=O)C2(c3ccccc3)CC2)s1,0,1,63*,3,13
CCOc1ccccc1N1CCN(C(=O)CC(C)(C)C)CC1,-1,11*,0,1,-5
CCOC(=O)Cc1csc(NC(=O)COc2ccccc2)n1,0,-8,0,0,x
SMILES,PERK inh,Efa HMGR inh,TNF death inh,zVAD death inh,Rad51 HR inh
CCc1nnc(NS(=O)(=O)c2ccc(N/C=C\C(=O)c3cccc4ccccc34)cc2)s1,0,-6,2,3,-3
CCc1ccc(NC(=S)Nc2ccc3[nH]c(=O)[nH]c3c2)cc1,3.0*,x,-5,0,x
Cc1cc([N+](=O)[O-])nn1Cc1ccccc1F,0,-5,95*,91*,-5
O=C(Cn1cccc1C(=O)c1ccccc1)NCc1ccco1,1,14*,0,2,-5
COc1ccc(C(=O)NNC(=O)Cc2ccc(Cl)cc2)cc1,1,0,0,7,-5
O=C(COC(=O)c1ccc(Cl)nc1)Nc1ccc2c(c1)OCO2,1,2,0,0,1
O=S(=O)(N/N=C/c1ccc2c(c1)OCCO2)c1ccccc1,2,1,-2,0,6
Cc1nn(Cc2ccccc2)c(Cl)c1/C=C1\NC(=S)NC1=O,0,1,1,37,3
CCCn1c(=O)c(-c2nc3ccccc3[nH]2)c(O)c2ccccc21,2,4,0,71,x
O=C(O)CC(Cc1ccccc1)C(=O)NCC12CC3CC(CC(C3)C1)C2 (centres undefined),3.2*,5,0,0,x
CCOC(=O)c1cnc(-c2ccccc2)nc1N,0,0,-1,0,-12
CC(=O)N1CCc2[nH]c3ccccc3c2C1,3.3*,-7,0,0,-4
Cn1nc(C(C)(C)C)cc1NC(=O)Nc1ccc(F)cc1F,1,x,3,9,x
NS(=O)(=O)c1ccc(-c2ccc(/C=N/Nc3ccc(C(=O)O)cc3)o2)cc1,3.0*,x,0,1,-37
Cc1cc(C)cc(-n2c3nc4ccccc4nc3c3c(=O)n(Cc4ccco4)cnc32)c1,0,17*,-2,0,-5
COc1ccccc1NC(=O)c1c(N=Cc2cccc([N+](=O)[O-])c2)cnn1C,1,x,-4,3,-2
CCCCCCCCCCCCOC(=O)C[N+](C)(C)C,3.2*,x,-15,0,5
O=[N+]([O-])c1ccc(Nc2ccc(Cl)cc2)nc1,0,-7,81*,56,11
COc1cccc(N2CC(=O)N(c3cccc(OC)c3)CC2=O)c1,2,9.7*,0,2,19
O=C(Nc1ccc(Cl)c(Cl)c1)c1ccc(Cn2c(=O)[nH]c3ccsc3c2=O)cc1,1,2,2,x,1
COC(=O)C1Cc2ccccc2CN1C(=O)CCl (centres undefined),0,-1,-3,10,-4
CC(=O)/C(=C/c1ccccc1)C(=O)Nc1ccccc1C,0,1,-5,-1,5
O=c1[nH]c2ccc(NC(=S)Nc3ccc(F)cc3)cc2[nH]1,1,x,2,0,19
CCn1ccnc1CN(C)Cc1nc(-c2ccc(C(=O)OC)cc2)no1,-1,x,0,-1,-4
C#Cc1ccc2c(c1)COc1c3ccccc3nn1-2,x,x,x,x,-7
COc1ccc(Oc2nc(C)cc(C)c2S(C)(=O)=O)cc1,2,0,-2,0,x
O=Cc1cc(N=Nc2cccc(C(=O)O)c2)ccc1O,1,1,0,2,47*
CCCCCCCCNC(=O)c1ccc(C)cc1,1,0,1,2,1
COc1ccc(-n2nnnc2SCC(=O)c2ccc3c(c2)OCCO3)c(OC)c1,4.0*,-2,-4,0,x
